How the values were obtained:
[1] = biological target: T1, Aurora kinase A (Homo sapiens) (UniProt O14965); experiment: Inhibition of AURA (unknown origin) at 30 uM by microfluidic mobility shift assay relative to control
T1 sequence (whole entry): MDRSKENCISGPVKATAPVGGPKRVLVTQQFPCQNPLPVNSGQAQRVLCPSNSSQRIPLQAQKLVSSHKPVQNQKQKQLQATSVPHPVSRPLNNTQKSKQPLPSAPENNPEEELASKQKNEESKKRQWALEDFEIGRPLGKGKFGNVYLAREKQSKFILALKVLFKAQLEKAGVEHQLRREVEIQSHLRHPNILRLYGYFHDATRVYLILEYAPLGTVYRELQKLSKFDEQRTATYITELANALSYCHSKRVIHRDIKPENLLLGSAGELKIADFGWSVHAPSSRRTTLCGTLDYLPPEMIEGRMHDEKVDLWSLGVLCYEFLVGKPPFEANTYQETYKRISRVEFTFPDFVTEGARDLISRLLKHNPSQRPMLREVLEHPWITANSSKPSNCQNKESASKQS
Summary of the method: (§1)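 Single-point screen in a 24-enzyme kinase panel using a microfluidic assay. Each compound was tested at […] with ATP at roughly the Km for each enzyme. The pan-AGC inhibitor H-89 served as an internal control on every plate.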

[2] = biological target: Proto-oncogene tyrosine-protein kinase Src (Homo sapiens, UniProt P12931); experiment: Inhibition of SRC (unknown origin) at 30 uM by microfluidic mobility shift assay relative to control; summary of the method: as §1
[3] = biological target: Glycogen synthase kinase-3 beta (Homo sapiens, UniProt P49841); experiment: Inhibition of GSK3beta (unknown origin) at 30 uM by microfluidic mobility shift assay relative to control; summary of the method: as §1
[4] = biological target: Mitogen-activated protein kinase 1 (Homo sapiens, UniProt P28482); experiment: Inhibition of ERK2 (unknown origin) at 30 uM by microfluidic mobility shift assay relative to control; summary of the method: as §1
[5] = biological target: Mitogen-activated protein kinase 3 (Homo sapiens, UniProt P27361); experiment: Inhibition of ERK1 (unknown origin) at 30 uM by microfluidic mobility shift assay relative to control; summary of the method: as §1
[6] = biological target: MAP kinase-activated protein kinase 2 (Homo sapiens) (UniProt P49137); experiment: Inhibition of MK2 (unknown origin) at 30 uM by microfluidic mobility shift assay relative to control; summary of the method: as §1
[7] = biological target: Protein kinase C (PKC) (Homo sapiens) (UniProt O94806+P41743+P17252+P05129+Q05655+P05771+Q05513+Q02156+P24723+Q15139+Q04759); experiment: Inhibition of PKC (unknown origin) at 30 uM by microfluidic mobility shift assay relative to control; summary of the method: as §1
[8] = biological target: Ribosomal protein S6 kinase alpha-5 (Homo sapiens, UniProt O75582); experiment: Inhibition of MSK1 (unknown origin) at 30 uM by microfluidic mobility shift assay relative to control; summary of the method: as §1
Homo sapiens = species on record: Homo sapiens; experiment: Inhibition of PKA (unknown origin) at 30 uM by microfluidic mobility shift assay relative to control; summary of the method: as §1
[9] = biological target: RAC-alpha serine/threonine-protein kinase (Homo sapiens, UniProt P31749); experiment: Inhibition of AKT1 (unknown origin) at 30 uM by microfluidic mobility shift assay relative to control; summary of the method: as §1
RAC-alpha serine/threonine-protein kinase, sequence (P31749 whole entry): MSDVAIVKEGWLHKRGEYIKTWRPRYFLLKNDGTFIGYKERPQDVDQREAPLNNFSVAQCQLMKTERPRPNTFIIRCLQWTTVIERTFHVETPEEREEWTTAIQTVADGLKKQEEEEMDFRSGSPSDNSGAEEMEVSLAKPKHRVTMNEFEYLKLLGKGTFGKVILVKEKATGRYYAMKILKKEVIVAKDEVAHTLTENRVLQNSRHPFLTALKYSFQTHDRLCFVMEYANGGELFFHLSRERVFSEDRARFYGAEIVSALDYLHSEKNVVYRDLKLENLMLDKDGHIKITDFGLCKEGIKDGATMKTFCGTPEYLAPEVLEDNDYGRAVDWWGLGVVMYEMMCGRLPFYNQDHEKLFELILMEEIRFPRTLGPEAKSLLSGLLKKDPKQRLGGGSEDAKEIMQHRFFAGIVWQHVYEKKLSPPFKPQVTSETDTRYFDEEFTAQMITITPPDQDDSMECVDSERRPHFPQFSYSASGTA

Glycogen synthase kinase-3 beta, sequence (P49841 whole entry, looked up): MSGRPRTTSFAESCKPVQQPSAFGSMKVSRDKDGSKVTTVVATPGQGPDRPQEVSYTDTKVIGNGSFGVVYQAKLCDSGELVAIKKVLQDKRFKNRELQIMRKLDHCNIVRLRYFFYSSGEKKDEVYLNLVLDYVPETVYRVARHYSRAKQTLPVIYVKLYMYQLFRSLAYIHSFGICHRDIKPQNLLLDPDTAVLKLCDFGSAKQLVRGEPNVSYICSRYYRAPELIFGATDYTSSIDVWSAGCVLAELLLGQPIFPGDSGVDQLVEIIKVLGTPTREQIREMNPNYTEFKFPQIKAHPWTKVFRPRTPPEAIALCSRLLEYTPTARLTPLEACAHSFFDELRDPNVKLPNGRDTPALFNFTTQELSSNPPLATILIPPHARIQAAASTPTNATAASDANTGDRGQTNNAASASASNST
Proto-oncogene tyrosine-protein kinase Src, sequence (P12931 2-536 limits assumed): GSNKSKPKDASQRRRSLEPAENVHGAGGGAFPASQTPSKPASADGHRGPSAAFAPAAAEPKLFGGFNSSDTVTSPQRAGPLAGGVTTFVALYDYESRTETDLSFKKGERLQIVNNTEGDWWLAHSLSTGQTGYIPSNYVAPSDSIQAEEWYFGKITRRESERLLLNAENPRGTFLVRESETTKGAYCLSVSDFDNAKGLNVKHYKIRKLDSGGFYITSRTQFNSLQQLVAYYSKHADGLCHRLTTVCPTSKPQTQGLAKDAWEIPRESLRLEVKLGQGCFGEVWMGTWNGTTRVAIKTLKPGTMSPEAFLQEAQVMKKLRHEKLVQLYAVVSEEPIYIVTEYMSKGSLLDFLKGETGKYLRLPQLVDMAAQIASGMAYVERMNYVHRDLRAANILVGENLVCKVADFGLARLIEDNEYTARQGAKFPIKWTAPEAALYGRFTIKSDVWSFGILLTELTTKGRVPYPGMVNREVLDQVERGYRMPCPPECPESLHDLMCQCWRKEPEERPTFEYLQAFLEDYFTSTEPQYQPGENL
MAP kinase-activated protein kinase 2 (Homo sapiens), sequence (P49137 whole entry, looked up): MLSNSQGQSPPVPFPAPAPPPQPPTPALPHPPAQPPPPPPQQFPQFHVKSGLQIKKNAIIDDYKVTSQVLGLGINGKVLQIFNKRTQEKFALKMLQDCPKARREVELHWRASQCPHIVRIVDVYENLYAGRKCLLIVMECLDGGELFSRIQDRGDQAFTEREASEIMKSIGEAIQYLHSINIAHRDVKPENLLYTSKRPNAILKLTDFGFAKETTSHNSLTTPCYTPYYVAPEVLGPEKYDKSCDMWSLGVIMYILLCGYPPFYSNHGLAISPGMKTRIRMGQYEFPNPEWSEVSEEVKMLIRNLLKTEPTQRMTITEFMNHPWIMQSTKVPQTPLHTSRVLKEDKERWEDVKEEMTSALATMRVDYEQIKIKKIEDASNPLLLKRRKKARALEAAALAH
Mitogen-activated protein kinase 1, sequence (P28482 whole entry): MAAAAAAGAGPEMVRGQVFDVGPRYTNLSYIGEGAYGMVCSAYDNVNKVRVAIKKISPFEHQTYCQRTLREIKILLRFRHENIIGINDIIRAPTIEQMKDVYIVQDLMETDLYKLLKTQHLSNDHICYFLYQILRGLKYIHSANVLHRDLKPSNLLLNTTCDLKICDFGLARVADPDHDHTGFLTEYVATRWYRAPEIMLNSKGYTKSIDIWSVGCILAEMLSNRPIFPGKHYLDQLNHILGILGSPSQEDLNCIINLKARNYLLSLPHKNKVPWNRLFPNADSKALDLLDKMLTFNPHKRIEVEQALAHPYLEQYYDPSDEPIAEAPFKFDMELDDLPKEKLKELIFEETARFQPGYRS
Mitogen-activated protein kinase 3, sequence (P27361 whole entry): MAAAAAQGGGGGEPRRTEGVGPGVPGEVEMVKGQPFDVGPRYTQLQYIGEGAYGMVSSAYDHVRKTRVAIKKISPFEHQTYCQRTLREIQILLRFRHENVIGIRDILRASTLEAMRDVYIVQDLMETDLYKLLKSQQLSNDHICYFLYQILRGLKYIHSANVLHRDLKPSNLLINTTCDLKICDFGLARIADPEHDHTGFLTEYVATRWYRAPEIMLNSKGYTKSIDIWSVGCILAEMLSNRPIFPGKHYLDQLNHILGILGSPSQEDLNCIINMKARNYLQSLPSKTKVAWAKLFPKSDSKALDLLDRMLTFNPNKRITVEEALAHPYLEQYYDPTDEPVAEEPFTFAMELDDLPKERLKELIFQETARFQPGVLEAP
Ribosomal protein S6 kinase alpha-5, sequence (O75582 whole entry, looked up): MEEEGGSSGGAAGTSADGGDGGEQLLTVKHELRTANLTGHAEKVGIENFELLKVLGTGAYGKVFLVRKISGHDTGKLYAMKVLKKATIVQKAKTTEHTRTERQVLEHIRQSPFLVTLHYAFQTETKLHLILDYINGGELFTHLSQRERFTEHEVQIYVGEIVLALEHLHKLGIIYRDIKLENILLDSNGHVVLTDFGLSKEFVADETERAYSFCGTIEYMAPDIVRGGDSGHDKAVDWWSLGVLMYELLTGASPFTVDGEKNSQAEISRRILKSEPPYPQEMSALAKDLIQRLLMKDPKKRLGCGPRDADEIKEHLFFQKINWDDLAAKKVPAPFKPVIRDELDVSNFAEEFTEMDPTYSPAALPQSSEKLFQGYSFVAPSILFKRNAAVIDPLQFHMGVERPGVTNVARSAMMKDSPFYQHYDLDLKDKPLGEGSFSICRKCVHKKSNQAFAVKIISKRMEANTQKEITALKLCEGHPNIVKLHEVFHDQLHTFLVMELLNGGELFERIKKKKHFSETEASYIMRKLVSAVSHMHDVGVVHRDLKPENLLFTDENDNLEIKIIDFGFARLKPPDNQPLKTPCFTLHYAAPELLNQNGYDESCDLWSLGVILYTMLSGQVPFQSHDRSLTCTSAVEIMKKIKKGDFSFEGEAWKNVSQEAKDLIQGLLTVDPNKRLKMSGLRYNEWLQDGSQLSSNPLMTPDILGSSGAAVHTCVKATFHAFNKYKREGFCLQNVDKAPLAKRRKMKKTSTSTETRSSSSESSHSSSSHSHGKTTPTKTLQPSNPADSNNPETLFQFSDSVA

SMILES | inhibition [1] [%] | inhibition [2] [%] | inhibition [3] [%] | inhibition [4] [%] | inhibition [5] [%] | inhibition [6] [%] | inhibition [7] [%] | inhibition [8] [%] | inhibition (Homo sapiens) [%] | inhibition [9] [%]
O=S(=O)(c1cccc2cnccc12)N1CCCC2(CCNCC2)C1 | 36 | 5 | 3 | 2 | 0 | 0 | 4 | 39 | 83 | 24
NC1(Cc2ccccc2)CCN(c2ncnc3[nH]cnc23)CC1 | 96 | 63 | 53 | 67 | 41 | 23 | 0 | 73 | 96 | 93
COC(=O)C1CCC2(CCN(c3ncnc4[nH]cnc34)CC2)NC1 (racemic) | 64 | 26 | 12 | 19 | 14 | 6 | 0 | 48 | 87 | 61
O=S(=O)(c1cccc2cnccc12)N1CCC2(CCCNC2)CC1 | 24 | 35 | 5 | 13 | 0 | 8 | 9 | 36 | 77 | 0
c1nc(N2CCCC3(CCNCC3)C2)c2nc[nH]c2n1 | 70 | 19 | 32 | 28 | 16 | 19 | 21 | 89 | 98 | 85
OC1CCNC2(CCN(c3ncnc4[nH]cnc34)CC2)C1 (racemic) | 63 | 22 | 19 | 32 | 28 | 8 | 0 | 93 | 98 | 94
NC1(Cc2ccccc2)CCN(S(=O)(=O)c2cccc3cnccc23)CC1 | 43 | 6 | 19 | 17 | 10 | 0 | 12 | 58 | 80 | 15
CN(C)C(=O)C1CCC2(CCN(c3ncnc4[nH]cnc34)CC2)NC1 (racemic) | 69 | 16 | 7 | 25 | 20 | 10 | 6 | 93 | 86 | 69
O=S(=O)(c1cccc2cnccc12)N1CCC2(CCCCN2)CC1 | 71 | 12 | 28 | 9 | 0 | 14 | 0 | 76 | 89 | 27
O=S(=O)(c1cccc2cnccc12)N1CCCC2(CCCNC2)C1 (stereo not given) | 37 | 21 | 14 | 8 | 6 | 4 | 0 | 38 | 79 | 30
O=C(O)C1CCC2(CCN(c3ncnc4[nH]cnc34)CC2)NC1 (racemic) | 95 | 20 | 28 | 37 | 36 | 21 | 0 | 51 | 78 | 40
OCC1CCC2(CCN(c3ncnc4[nH]cnc34)CC2)NC1 (racemic) | 84 | 34 | 21 | 32 | 31 | 22 | 0 | 88 | 98 | 80
